From ChEMBL document CHEMBL1629520, “Synthesis and optimization of antitubercular activities in a series of 4-(aryloxy)phenyl cyclopropyl methanols” (Eur J Med Chem, 2010)
Converted amounts (≈) assume the structure as drawn.

Experiments:
[1] = system: Mycobacterium tuberculosis; assay: Antitubercular activity against Mycobacterium tuberculosis H37Rv after 30 days by agar microdilution method; assay type: functional
Procedure, shortened: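 Compound dissolved in DMSO; two-fold dilutions added to Middlebrook 7H10 with OADC in slanted tubes, preincubated 24 h at 37 °C. Tubes then streaked with 5 × 10⁵ bacilli of H37Rv harvested from L–J culture into 0.85% saline with 0.05% Tween-80. Incubated 30 days at 37 °C. MIC is the lowest concentration giving complete inhibition of colonies, judged against drug-free control tubes.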

[2] = system: Vero; assay: Cytotoxicity against african green monkey Vero cells after 24 hrs by MTS assay; assay type: cell-based; settings: Chlorocebus sabaeus
Procedure, shortened: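 Vero cells were seeded at 10,000/well in DMEM with antibiotics and 10% FBS and left to adhere overnight at 37 °C, 5% CO₂. […] MTS was then added for 2 h and A490 read, with DMSO wells taken as 100% survival.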

[3] = Cytotoxicity against mouse BMDM after 48 hrs by MTS assay; assay type: cell-based
Procedure, shortened: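 Mouse bone-marrow cells were flushed into DMEM with 10% FBS, 15% L-929 conditioned supernatant and non-essential amino acids. They were plated at 10⁵/well and cultured 5 days at 37 °C, 5% CO₂, with medium changed every 3rd day. Graded compound concentrations were added in antibiotic-free FBS-DMEM for 48 h. MTS was added for 2 h and A490 read, with DMSO wells taken as 100% survival.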

[4] = Selectivity index, ratio of IC50 for african green monkey Vero cells to MIC for Mycobacterium tuberculosis H37Rv; assay type: functional
Procedure, shortened: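 Vero cells seeded at 10,000/well in DMEM with antibiotics and 10% FBS, allowed to adhere overnight (37 °C, 5% CO₂). […] MTS added for 2 h, absorbance read at 490 nm, with DMSO wells taken as 100% survival. IC50 divided by H37Rv agar MIC.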

[5] = Selectivity index, ratio of IC50 for mouse BMDM to MIC for Mycobacterium tuberculosis H37Rv; assay type: functional
Procedure, shortened: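 Bone-marrow cells flushed with DMEM containing 10% FBS, 15% L-929 conditioned supernatant and non-essential amino acids. Seeded at 10⁵/well and grown 5 days, medium changed every 3rd day. Compounds added in antibiotic-free FBS-DMEM for 48 h. MTS added for 2 h, A490 read, DMSO wells taken as 100%. IC50 divided by H37Rv MIC.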

[6] = system: Mycobacterium tuberculosis; assay: Antitubercular activity against drug-susceptible Mycobacterium tuberculosis clinical isolate1 after 30 days by agar microdilution method; assay type: functional
[7] = system: Mycobacterium tuberculosis; assay: Antitubercular activity against drug-susceptible Mycobacterium tuberculosis clinical isolate2 after 30 days by agar microdilution method; assay type: functional
[8] = system: Mycobacterium tuberculosis; assay: Antitubercular activity against Mycobacterium tuberculosis H37Rv infected in mouse BMDM assessed as reduction in intracellular CFU at 5 times MIC after 4 weeks relative to control; assay type: functional; parameters: scale not given: the % may be the effect or the level left
Procedure, shortened: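 Murine bone-marrow macrophages cultured 5 days, then infected 3 h with 5 × 10⁶ H37Rv in antibiotic-free DMEM/10% FBS. Extracellular bacteria washed off, and compound added at 5× MIC. After 4 days at 37 °C, 5% CO₂, cells lysed with 0.1% saponin. Lysates serially diluted in saline and plated on 7H11; colonies counted after 4 weeks at 37 °C.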

[9] = system: Mycobacterium tuberculosis; assay: Antitubercular activity against Mycobacterium tuberculosis H37Rv infected in swiss mouse assessed as increase in mean survival time at 100 mg/kg, po qd for 28 days measured on day 30; assay type: functional
Procedure, shortened: (§1)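 Outbred female Swiss mice (18–20 g) infected i.v. via lateral vein with 10⁷ CFU H37Rv; groups of 10 formed next day. Test compound given as aqueous suspension at 100 mg/kg, INH at 25 mg/kg; placebo given to infected controls. All dosing oral, daily for 28 days. Mean survival time and % survivors scored at days 30 and 40; lung bacillary load per g determined on day 30.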

[10] = Chemical stability of the compound in HCl at […] assessed as compound remaining after 3 hrs by HPLC analysis; assay type: physicochemical; settings: HCl solution; read-out: Stability
Procedure, shortened: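 Compound held in 0.1N HCl (gastric pH) at ambient temperature for up to 3 h and analysed by HPLC on a CN column (250 mm × 4 mm, 5 µm) at 25 ± 3 °C with PDA detection. Intact parent was followed by its peak, and degradation products by their retention times.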

[11] = system: Mycobacterium tuberculosis; assay: Antitubercular activity against Mycobacterium tuberculosis H37Rv infected in swiss mouse assessed as increase in mean survival time at 100 mg/kg, po qd for 28 days measured on day 40; assay type: functional; procedure, shortened: as §1
[12] = system: Mycobacterium tuberculosis; assay: Antitubercular activity against Mycobacterium tuberculosis H37Rv infected in swiss mouse assessed as decrease in bacilli load in lungs at 100 mg/kg, po qd for 28 days measured on day 30; assay type: functional; procedure, shortened: as §1
[13] = system: Mycobacterium tuberculosis; assay: Antitubercular activity against Mycobacterium tuberculosis H37Rv infected in swiss mouse assessed as increase mouse survival at 100 mg/kg, po qd for 28 days measured on day 30 relative to control; assay type: functional; procedure, shortened: as §1
[14] = system: Mycobacterium tuberculosis; assay: Antitubercular activity against Mycobacterium tuberculosis H37Rv infected in swiss mouse assessed as increase mouse survival at 100 mg/kg, po qd for 28 days measured on day 40 relative to control; assay type: functional; procedure, shortened: as §1
[15] = system: Mycobacterium tuberculosis; assay: Antitubercular activity against Mycobacterium tuberculosis H37Rv infected in swiss mouse assessed as increase mouse survival at 25 mg/kg, po qd for 28 days measured on day 30 relative to control; assay type: functional; procedure, shortened: as §1
[16] = system: Mycobacterium tuberculosis; assay: Antitubercular activity against Mycobacterium tuberculosis H37Rv infected in swiss mouse assessed as increase in mean survival time at 25 mg/kg, po qd for 28 days measured on day 30 relative to control; assay type: functional; procedure, shortened: as §1
[17] = system: Mycobacterium tuberculosis; assay: Antitubercular activity against Mycobacterium tuberculosis H37Rv infected in swiss mouse assessed as increase in mean survival time at 25 mg/kg, po qd for 28 days measured on day 40; assay type: functional; procedure, shortened: as §1
[18] = system: Mycobacterium tuberculosis; assay: Antitubercular activity against Mycobacterium tuberculosis H37Rv infected in swiss mouse assessed as increase mouse survival at 25 mg/kg, po qd for 28 days measured on day 40 relative to control; assay type: functional; procedure, shortened: as §1

OC(c1ccc(OCc2cccc(Br)c2)cc1)C1CC1 (stereo not drawn)
MIC [1]: 12.5 µg/mL (≈ 37.5 µM)

CN(C)CCOc1ccc(COc2ccc(C(=O)C3CC3)cc2)cc1
MIC [1]: > 12.5 µg/mL

O=C(c1ccc(OCc2ccc(OCCN3CCCCC3)cc2)cc1)C1CC1
MIC [1]: 12.5 µg/mL (≈ 32.9 µM)

O=C(c1ccc(OCc2cccc(OCCN3CCCCC3)c2)cc1)C1CC1
MIC [1]: 12.5 µg/mL (≈ 32.9 µM)

O=[N+]([O-])c1cccc(COc2ccc(C(O)C3CC3)cc2)c1 (stereo not drawn)
MIC [1]: 6.25 µg/mL (≈ 20.9 µM)

CCCCN(CCCC)CCOc1ccc(C(O)C2CC2)cc1 (stereo not drawn)
MIC [1]: 12.5 µg/mL (≈ 39.1 µM)

CCCCN(CCCC)CCOc1ccc(C(=O)C2CC2)cc1
MIC [1]: > 12.5 µg/mL

COc1cc(COc2ccc(C(=O)C3CC3)cc2)ccc1OCCN1CCCCC1
MIC [1]: > 12.5 µg/mL

COc1cc(COc2ccc(C(O)C3CC3)cc2)ccc1OCCN1CCCCC1 (stereo not drawn)
MIC [1]: 6.25 µg/mL (≈ 15.2 µM)

COc1cc(COc2ccc(C(=O)C3CC3)cc2)ccc1OCCN1CCOCC1
MIC [1]: 6.25 µg/mL (≈ 15.2 µM)

COc1cc(COc2ccc(C(=O)C3CC3)cc2)cc(OC)c1OC
MIC [1]: > 12.5 µg/mL

OC(c1ccc(OCc2ccc(OCCN3CCCCC3)cc2)cc1)C1CC1 (stereo not drawn)
MIC [1]: 3.12 µg/mL (≈ 8.18 µM) | IC50 [2]: > 50 µg/mL | IC50 [3]: > 50 µg/mL | Selectivity Index [4]: >10 | Selectivity Index [5]: > 10 | MIC [6]: > 12.5 µg/mL | MIC [7]: > 12.5 µg/mL | Activity [8]: 98% | MST [9]: 27.5 | remaining at 3 h [10]: < 70% | MST [11]: 31.62 | Activity [12]: 9 ×10⁷ /g | survival at 100 mg/kg [13]: 50% | survival at 100 mg/kg [14]: 25%

OC(c1ccc(OCc2cccc(OCCN3CCCCC3)c2)cc1)C1CC1 (stereo not drawn)
MIC [1]: 6.25 µg/mL (≈ 16.4 µM)

COc1cc(COc2ccc(C(O)C3CC3)cc2)ccc1OCCN(C(C)C)C(C)C (stereo not drawn)
MIC [1]: > 12.5 µg/mL

O=C(c1ccc(OCc2ccc(OCc3ccccc3)cc2)cc1)C1CC1
MIC [1]: 1.56 µg/mL (≈ 4.35 µM) | IC50 [2]: > 50 µg/mL | IC50 [3]: > 50 µg/mL | Selectivity Index [4]: >10 | Selectivity Index [5]: > 10 | Activity [8]: 0%

COc1cc(COc2ccc(C(O)C3CC3)cc2)ccc1OCCN1CCOCC1 (stereo not drawn)
MIC [1]: 12.5 µg/mL (≈ 30.2 µM)

O=C(c1ccc(OCc2cccc([N+](=O)[O-])c2)cc1)C1CC1
MIC [1]: 6.25 µg/mL (≈ 21 µM)

OC(c1ccc(OCc2ccc(OCc3ccccc3)cc2)cc1)C1CC1 (stereo not drawn)
MIC [1]: 3.12 µg/mL (≈ 8.66 µM) | IC50 [2]: > 50 µg/mL | IC50 [3]: > 50 µg/mL | Selectivity Index [4]: >10 | Selectivity Index [5]: > 10 | Activity [8]: 54%

O=C(c1ccc(OCc2ccc(Br)cc2)cc1)C1CC1
MIC [1]: 6.25 µg/mL (≈ 18.9 µM)

NNC(=O)c1ccncc1 [ISONIAZID]
survival at 25 mg/kg [15]: 100% | MST [16]: 30 | MST [17]: 40 | survival at 25 mg/kg [18]: 100%

OC(c1ccc(OCc2ccc(Br)cc2)cc1)C1CC1 (stereo not drawn)
MIC [1]: 6.25 µg/mL (≈ 18.8 µM) | Activity [8]: 88% | MST [9]: 23.37

CN(C)CCOc1ccc(COc2ccc(C(O)C3CC3)cc2)cc1 (stereo not drawn)
MIC [1]: 3.12 µg/mL (≈ 9.14 µM) | IC50 [2]: > 50 µg/mL | IC50 [3]: > 50 µg/mL | Selectivity Index [4]: >10 | Selectivity Index [5]: > 10 | Activity [8]: 80% | MST [9]: 12.85

OC(c1ccc(OCc2ccc(OCCN3CCOCC3)cc2)cc1)C1CC1 (stereo not drawn)
MIC [1]: 3.12 µg/mL (≈ 8.14 µM) | IC50 [2]: > 50 µg/mL | IC50 [3]: > 50 µg/mL | Selectivity Index [4]: >10 | Selectivity Index [5]: > 10 | Activity [8]: 89%

O=C(c1ccc(OCc2cccc(Br)c2)cc1)C1CC1
MIC [1]: 12.5 µg/mL (≈ 37.7 µM)

CC(C)N(CCOc1ccc(COc2ccc(C(=O)C3CC3)cc2)cc1)C(C)C
MIC [1]: 12.5 µg/mL (≈ 31.6 µM)

O=C(c1ccc(OCc2ccc(OCCN3CCOCC3)cc2)cc1)C1CC1
MIC [1]: 6.25 µg/mL (≈ 16.4 µM)

COc1cc(COc2ccc(C(O)C3CC3)cc2)cc(OC)c1OC (stereo not drawn)
MIC [1]: 12.5 µg/mL (≈ 36.3 µM)

COc1cc(COc2ccc(C(=O)C3CC3)cc2)ccc1OCCN(C(C)C)C(C)C
MIC [1]: > 12.5 µg/mL

CC(C)N(CCOc1ccc(COc2ccc(C(O)C3CC3)cc2)cc1)C(C)C (stereo not drawn)
MIC [1]: 12.5 µg/mL (≈ 31.4 µM)
